Published values of several laboratories.
Target: Receptor-interacting serine/threonine-protein kinase 4 (RIPK4, Homo sapiens, UniProt P57078)
Residues used in one study (P57078 1-832): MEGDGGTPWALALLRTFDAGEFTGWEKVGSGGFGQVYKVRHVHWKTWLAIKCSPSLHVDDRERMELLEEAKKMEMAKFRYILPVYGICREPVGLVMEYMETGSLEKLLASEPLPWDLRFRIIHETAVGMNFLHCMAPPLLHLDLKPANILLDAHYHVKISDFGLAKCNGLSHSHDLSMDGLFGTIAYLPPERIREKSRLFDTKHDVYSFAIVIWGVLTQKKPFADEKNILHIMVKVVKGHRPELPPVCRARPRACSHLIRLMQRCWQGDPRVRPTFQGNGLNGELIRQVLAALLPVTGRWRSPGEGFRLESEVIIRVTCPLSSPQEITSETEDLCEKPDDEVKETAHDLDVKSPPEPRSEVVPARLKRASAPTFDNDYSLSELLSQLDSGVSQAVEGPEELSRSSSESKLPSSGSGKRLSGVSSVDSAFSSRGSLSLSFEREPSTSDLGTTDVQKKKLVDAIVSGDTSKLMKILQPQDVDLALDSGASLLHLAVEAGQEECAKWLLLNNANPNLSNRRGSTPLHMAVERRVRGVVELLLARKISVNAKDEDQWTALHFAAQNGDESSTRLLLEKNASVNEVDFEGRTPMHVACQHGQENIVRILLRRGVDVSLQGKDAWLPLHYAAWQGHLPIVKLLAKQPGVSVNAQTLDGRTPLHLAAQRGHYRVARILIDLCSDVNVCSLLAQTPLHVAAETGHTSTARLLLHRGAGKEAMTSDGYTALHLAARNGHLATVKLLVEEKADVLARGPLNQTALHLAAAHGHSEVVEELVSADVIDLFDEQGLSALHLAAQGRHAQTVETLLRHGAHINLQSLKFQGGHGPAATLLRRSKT

SMILES | test | conditions | remaining binding
O=C(NCCCN1CCOCC1)c1ccc(Nc2ncc(Cl)c(-c3ccc(Cl)s3)n2)cc1 | binding, competition with immobilised ligand | 1 µM | 46%
c1cncc(-c2cccc(Nc3nccc(NC4CCCCC4)n3)c2)c1 | binding, competition with immobilised ligand | 10 µM | 53%
O=C(c1ccc(Nc2nccc(-c3cc4ccccc4s3)n2)cc1)N1CCC(N2CCCC2)CC1 | binding, competition with immobilised ligand | 1 µM | 30%
CN(C)c1nccc(-c2cnc3ncccn23)n1 | binding | 1 µM | 71%
CC1=C(C#N)[C@@H](c2ccc3[nH]nc(C)c3c2)C(C#N)=C(c2ccc(Cl)cc2)N1 | cell-free assay, competition with immobilised ligand | 1 µM | 71.8%
COc1cnc(Nc2cccc(S(N)(=O)=O)c2)nc1N1CCN(c2ccccc2)C(=O)C1 | binding, competition with immobilised ligand | 1 µM | 86%
CC(=O)c1c(NS(C)(=O)=O)c2cc(-c3ccc(Cl)cc3)c(-c3ccc(Cl)cc3Cl)nc2n(C)c1=O | cell-free assay, competition with immobilised ligand | 1 µM | 61%
C[C@@H](c1ccc(-n2cnc3c(N)ncnc32)cc1)N1CCc2nn(C)c(Cc3ccccc3)c2C1=O | binding, competition with immobilised ligand | 0.1 µM | 40%
C[C@@H]1CCN(c2nccc(-c3cnn4ncccc34)n2)C1 | binding | 1 µM | 18%
O=C(Nc1c[nH]nc1C(=O)NC1CCNCC1)c1cc(F)cc(F)c1 | binding, competition with immobilised ligand | 1 µM | 100%
CN(c1nccc(-c2cnn3ncccc23)n1)C1CC1 | binding | 1 µM | 100%
CS(=O)(=O)N1CCCC(NC(=O)[C@H](CCC2CCCCC2)NC(=O)c2ccc(CNc3ncnc4c3nnn4-c3ccccc3)cc2)C1 (stereo partly drawn) | cell-free assay, competition with immobilised ligand | 0.1 µM | 100%
CC1CCCN1c1nccc(-c2cnn3ncccc23)n1 (stereo not drawn) | binding | 1 µM | 98%
FC(F)(F)Oc1cccc(-c2cnc3ccc(-c4ccncc4)nn23)c1 | binding, competition with immobilised ligand | 5 µM | 69%
O=C(NCCCC1CCCCC1)c1ccc(CNC(=O)c2cnn(-c3ccccc3)c2C(F)(F)F)cc1 | cell-free assay, competition with immobilised ligand | 0.1 µM | 58%
N[C@@H]1CCN(c2nccc(-c3cnn4ncccc34)n2)C1 | binding | 1 µM | 100%
C=CC(=O)N1CCC(C(=O)NCC(=O)N2CCN(c3nc(-c4cnc(N)nc4C(F)F)nc(N4CCOCC4)n3)CC2)CC1 | binding, competition with immobilised ligand | 1 µM | 76%
CN(c1ccnc(CNc2nc(Nc3ccc4c(c3)CC(=O)N4)ncc2C(F)(F)F)n1)S(C)(=O)=O | cell-free assay, competition with immobilised ligand | 1 µM | 6%
O=C(c1ccc(Nc2ncc(Cl)c(-c3ccc(Cl)s3)n2)cc1)N1CCC(N2CCCC2)CC1 | binding, competition with immobilised ligand | 1 µM | 8%
CN(CCCC(F)(F)F)c1nccc(-c2cnn3ncccc23)n1 | binding | 1 µM | 100%
COc1cc(-c2cn(C3CCc4ccccc4N(CC(F)(F)F)C3=O)nn2)ccc1-n1ccc(C)n1 (stereo not drawn) | cell-free assay, competition with immobilised ligand | 1 µM | 52%
